The results in this text go back to ChEMBL document CHEMBL2169746, “Design, synthesis, and antitumor evaluation of 2,4,6-triaryl pyridines containing chlorophenyl and phenolic moiety” (Eur J Med Chem, 2012).

Assay [1] has as its target T1, DNA topoisomerase 1 (Homo sapiens) (UniProt P11387).
T1 sequence (whole entry): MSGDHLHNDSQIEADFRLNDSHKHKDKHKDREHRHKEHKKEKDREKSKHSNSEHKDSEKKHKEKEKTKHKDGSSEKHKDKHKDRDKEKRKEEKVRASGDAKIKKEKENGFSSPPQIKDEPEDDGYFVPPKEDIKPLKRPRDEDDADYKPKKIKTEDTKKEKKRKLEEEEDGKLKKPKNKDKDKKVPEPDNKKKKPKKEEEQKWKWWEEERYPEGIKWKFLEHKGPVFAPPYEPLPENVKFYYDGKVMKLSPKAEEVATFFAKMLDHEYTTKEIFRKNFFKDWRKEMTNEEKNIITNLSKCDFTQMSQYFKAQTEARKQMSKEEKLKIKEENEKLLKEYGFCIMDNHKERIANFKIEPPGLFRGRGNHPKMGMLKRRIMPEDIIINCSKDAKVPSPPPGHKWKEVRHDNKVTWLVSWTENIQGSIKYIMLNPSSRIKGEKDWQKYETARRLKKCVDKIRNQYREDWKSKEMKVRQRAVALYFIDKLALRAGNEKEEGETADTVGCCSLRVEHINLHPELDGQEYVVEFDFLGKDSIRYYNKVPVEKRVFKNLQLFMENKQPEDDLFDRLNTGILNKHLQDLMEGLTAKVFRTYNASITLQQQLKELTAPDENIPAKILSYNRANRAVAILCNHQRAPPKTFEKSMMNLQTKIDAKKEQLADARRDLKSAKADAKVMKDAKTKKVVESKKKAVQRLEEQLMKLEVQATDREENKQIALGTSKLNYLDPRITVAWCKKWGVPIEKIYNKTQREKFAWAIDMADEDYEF
The assay is described as follows: Inhibition of recombinant human DNA topoisomerase-1-mediated relaxation of supercoiled pBR322 at 100 uM after 30 mins using ethidium bromide staining by agarose gel electrophoresis. An outline of the steps:
(§1)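 Compounds from 20 mM DMSO stocks. 100 ng pBR322 plasmid DNA with 1 unit recombinant human topo I, with or without compound, 37 °C for 30 min. Relaxation buffer was 10 mM Tris-HCl pH 7.9, 150 mM NaCl, 0.1% BSA, 1 mM spermidine. Relaxation of supercoiled DNA assessed by gel imaging.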

The target in assay [2] is DNA topoisomerase 2-alpha (Homo sapiens) (UniProt P11388). The experiment in a line: Inhibition of human DNA topoisomerase-2alpha-mediated relaxation of supercoiled pBR322 at 20 uM after 30 mins using ethidium bromide staining by agarose gel electrophoresis. Put shortly: (§2)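 200 ng supercoiled pBR322 with 1 unit human topo IIα, with or without compound. Buffer was 10 mM Tris-HCl pH 7.9, 50 mM NaCl, 5 mM MgCl₂, 1 mM EDTA, 1 mM ATP and bovine serum albumin. Incubated 30 min at 30 °C, stopped with EDTA. Products run on 1% agarose gel, 25 V, 4 h, TAE buffer. Compound stocks 20 mM in DMSO.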
Chain of DNA topoisomerase 2-alpha (Homo sapiens) (P11388 whole entry): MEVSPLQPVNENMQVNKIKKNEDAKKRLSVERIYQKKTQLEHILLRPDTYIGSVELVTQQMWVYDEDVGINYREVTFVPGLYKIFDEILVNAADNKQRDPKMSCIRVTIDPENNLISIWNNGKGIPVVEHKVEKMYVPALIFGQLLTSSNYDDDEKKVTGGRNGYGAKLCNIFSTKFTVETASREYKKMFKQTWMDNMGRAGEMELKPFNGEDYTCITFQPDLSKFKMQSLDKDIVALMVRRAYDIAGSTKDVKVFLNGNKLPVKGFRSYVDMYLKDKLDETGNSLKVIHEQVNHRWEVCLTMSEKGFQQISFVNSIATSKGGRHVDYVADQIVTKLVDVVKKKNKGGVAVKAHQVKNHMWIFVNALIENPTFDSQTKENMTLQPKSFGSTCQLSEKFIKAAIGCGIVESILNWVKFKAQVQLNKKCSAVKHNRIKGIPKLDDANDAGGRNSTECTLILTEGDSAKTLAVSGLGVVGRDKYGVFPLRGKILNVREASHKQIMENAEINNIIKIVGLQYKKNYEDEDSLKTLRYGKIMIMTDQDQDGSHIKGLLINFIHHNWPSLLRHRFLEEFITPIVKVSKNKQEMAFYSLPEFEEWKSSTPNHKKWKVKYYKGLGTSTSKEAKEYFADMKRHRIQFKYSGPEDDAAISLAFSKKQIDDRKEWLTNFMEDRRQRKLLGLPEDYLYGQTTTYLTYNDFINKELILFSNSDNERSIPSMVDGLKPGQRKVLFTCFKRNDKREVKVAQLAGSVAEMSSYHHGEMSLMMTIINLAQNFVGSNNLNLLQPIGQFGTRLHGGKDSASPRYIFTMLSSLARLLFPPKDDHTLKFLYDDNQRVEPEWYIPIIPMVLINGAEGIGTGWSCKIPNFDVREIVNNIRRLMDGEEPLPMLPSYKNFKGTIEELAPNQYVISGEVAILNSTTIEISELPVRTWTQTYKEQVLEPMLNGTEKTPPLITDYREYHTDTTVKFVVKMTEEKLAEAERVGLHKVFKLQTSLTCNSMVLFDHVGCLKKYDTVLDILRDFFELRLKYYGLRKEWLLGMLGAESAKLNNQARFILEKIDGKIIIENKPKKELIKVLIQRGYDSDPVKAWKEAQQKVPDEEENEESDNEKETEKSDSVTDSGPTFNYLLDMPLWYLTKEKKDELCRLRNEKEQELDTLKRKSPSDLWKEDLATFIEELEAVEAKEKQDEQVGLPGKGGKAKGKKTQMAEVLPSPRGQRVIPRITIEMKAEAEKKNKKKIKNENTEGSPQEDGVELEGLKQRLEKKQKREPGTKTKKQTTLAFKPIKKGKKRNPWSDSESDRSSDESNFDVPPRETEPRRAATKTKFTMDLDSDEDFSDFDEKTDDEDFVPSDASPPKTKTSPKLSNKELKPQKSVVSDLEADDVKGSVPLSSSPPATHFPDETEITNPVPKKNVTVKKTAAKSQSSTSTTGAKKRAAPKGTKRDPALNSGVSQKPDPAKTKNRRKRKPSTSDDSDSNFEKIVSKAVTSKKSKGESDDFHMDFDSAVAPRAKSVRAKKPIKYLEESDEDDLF

For assay [3], the system named is T47D. The assay is described as follows: Cytotoxicity against human T47D cells after 2 days by cell counting kit-8 analysis. It is filed as functional, cell-based. As to conditions: 48 h. An outline of the steps:
(§3)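 Cells grown per supplier's instructions, seeded at 2-4 × 10⁴ cells/well and incubated overnight in medium with 10% FBS at 37 °C, 5% CO₂. On day 2, after 4 h FBS starvation, medium was replaced with medium containing graded compound concentrations. Absorbance read at 450 nm. IC50 from a four-parameter logistic fit. Three independent experiments in triplicate, mean ± S.D.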
(In general: Formazan colour is commonly taken as a measure of viable cells.)

Assay [4] deals with HEK293. The experiment in a line: Cytotoxicity against human HEK293 cells after 2 days by cell counting kit-8 analysis. It is filed as cell-based. As to conditions: HEK293, 48 h. Put shortly: as §3
Assay [5] concerns the target DNA topoisomerase 2-alpha (Homo sapiens) (UniProt P11388). The experiment in a line: Inhibition of human DNA topoisomerase-2alpha-mediated relaxation of supercoiled pBR322 at 100 uM after 30 mins using ethidium bromide staining by agarose gel electrophoresis. An outline of the steps:
as §2

For assay [6], the target named is T1, DNA topoisomerase 1 (Homo sapiens). The experiment in a line: Inhibition of recombinant human DNA topoisomerase-1-mediated relaxation of supercoiled pBR322 at 20 uM after 30 mins using ethidium bromide staining by agarose gel electrophoresis. An outline of the steps: as §1
The subject of assay [7] is DU-145. The experiment in a line: Cytotoxicity against human DU145 cells after 2 days by cell counting kit-8 analysis. It is filed as functional, cell-based. As to conditions: DU-145, 48 h. An outline of the steps:
as §3

Assay [8] relates to HCT-15. The experiment in a line: Cytotoxicity against human HCT15 cells after 2 days by cell counting kit-8 analysis. It is filed as functional, cell-based. As to conditions: HCT-15, 48 h. An outline of the steps: as §3

As to `Oc1ccc(-c2cc(-c3cccc(Cl)c3)nc(-c3ccccn3)c2)cc1`, the inhibition in assay [1] came to 59.4%; in assay [2], 0%; in assay [5], 67.5%; in assay [6], 0%. In addition, the IC50 in assay [3] came to 27.9 µM; in assay [4], 25.4 µM; in assay [7] it was 35.2 µM; in assay [8], 28.2 µM.
Take `Oc1cccc(-c2cc(-c3ccco3)nc(-c3ccccc3Cl)c2)c1`: the inhibition was 0% in assay [1], 8.6% in assay [2] and 77.9% in assay [5]. The IC50 in assay [3] came out at 2.01 µM; in assay [4], 1.86 µM; in assay [7], 1.63 µM; in assay [8], 2.23 µM.
Regarding `Oc1cccc(-c2cc(-c3ccc(Cl)cc3)nc(-c3ccsc3)c2)c1`, the inhibition in assay [1] was determined as 11.7%; in assay [2], 38.3%; in assay [5], 71.6%. Also, the IC50 in assay [3] turned out to be 11.5 µM; in assay [4], 11.2 µM; in assay [7] it was 11.6 µM; in assay [8] it was 8.85 µM.
As to `Oc1cccc(-c2cc(-c3ccccc3)nc(-c3cccc(Cl)c3)c2)c1`, the values for the inhibition in assay [1], in assay [2] and in assay [5] were 11.5%, 49.1% and 81.1%, respectively. Moreover, the IC50 in assay [3] was determined as 3.7 µM; in assay [4], 3.12 µM; in assay [7], 2.75 µM; in assay [8], 2.55 µM.
As to `Oc1ccc(-c2cc(-c3ccc(Cl)cc3)nc(-c3ccccn3)c2)cc1`, the inhibition came to 12.7% in assay [1], 13.1% in assay [2] and 66.7% in assay [5]. Moreover, the IC50 in assay [3] was 25.9 µM; in assay [4], 27.2 µM; in assay [7], 22.5 µM; in assay [8], 21.3 µM.
With `Oc1ccc(-c2cc(-c3cccs3)nc(-c3ccccc3Cl)c2)cc1`, the figures for the inhibition in assay [1], in assay [2] and in assay [5] were 2.2%, 8.2% and 78.3%, respectively. Besides, the IC50 in assay [3] was determined as 5.87 µM; in assay [4] it was 5.22 µM; in assay [7], 4.19 µM; in assay [8], 5.43 µM.
Turning to `Oc1ccc(-c2cc(-c3ccco3)nc(-c3ccccc3Cl)c2)cc1`, the inhibition in assay [1] was determined as 3.9%; in assay [2], 7.7%; in assay [5], 77.8%. Further, the IC50 in assay [3] was found to be 5.48 µM; in assay [4] it was 4.31 µM; in assay [7], 5.3 µM; in assay [8], 5.46 µM.
As for `Oc1cccc(-c2cc(-c3ccc(Cl)cc3)nc(-c3cccnc3)c2)c1`, the figures for the inhibition in assay [1], in assay [2] and in assay [5] were 2.8%, 10.6% and 40.4%, respectively. Besides, the 50% inhibitory concentration (IC50) in assay [3] amounted to 18.1 µM; in assay [4], 39.5 µM; in assay [7] it was 26.8 µM; in assay [8] it was 16.8 µM.
`Oc1cccc(-c2cc(-c3ccc(Cl)cc3)nc(-c3cccs3)c2)c1`: the inhibition in assay [1] is 15.1%; in assay [2], 54.2%; in assay [5], 75.5%. In addition, the IC50 in assay [3] was 10.5 µM; in assay [4], 11.8 µM; in assay [7], 11.6 µM; in assay [8] it was 9.28 µM.
Take `Oc1ccc(-c2cc(-c3cccc(Cl)c3)nc(-c3ccco3)c2)cc1`: the inhibition in assay [1] turned out to be 25.5%; in assay [2] it was 0%; in assay [5], 71.3%. For the same molecule, the IC50 in assay [3] came to 5.22 µM; in assay [4], 2.88 µM; in assay [7], 5.75 µM; in assay [8], 8.02 µM.
In the case of `Oc1ccc(-c2cc(-c3ccccc3)nc(-c3cccc(Cl)c3)c2)cc1`, the inhibition in assay [1] turned out to be 0%; in assay [2], 0.5%; in assay [5], 76.8%. The 50% inhibitory concentration (IC50) was determined as 4.79 µM in assay [3], 2.82 µM in assay [4], 5.36 µM in assay [7] and 6.1 µM in assay [8].
For the molecule `Oc1ccc(-c2cc(-c3ccccc3)nc(-c3ccccc3Cl)c2)cc1`, the inhibition was determined as 13.6% in assay [1], 5.5% in assay [2] and 77.5% in assay [5]. Besides, the 50% inhibitory concentration (IC50) in assay [3] was 5.46 µM; in assay [4], 3.93 µM; in assay [7], 2.8 µM; in assay [8] it was 4.99 µM.
Turning to `Oc1ccc(-c2cc(-c3ccsc3)nc(-c3cccc(Cl)c3)c2)cc1`, the inhibition in assay [1] worked out at 26%; in assay [2], 0%; in assay [5], 83.7%. Besides, the IC50 in assay [3] came to 7.39 µM; in assay [4] it was 2.67 µM; in assay [7], 6.22 µM; in assay [8] it was 5.76 µM.
In the case of `Oc1cccc(-c2cc(-c3cccc(Cl)c3)nc(-c3ccco3)c2)c1`, the inhibition in assay [1] turned out to be 5.5%; in assay [2] it was 4.8%; in assay [5] it was 70.1%. Moreover, the IC50 in assay [3] worked out at 3.57 µM; in assay [4], 2.53 µM; in assay [7], 2.02 µM; in assay [8], 2.46 µM.
For the molecule `Oc1cccc(-c2cc(-c3cccc(Cl)c3)nc(-c3cccs3)c2)c1`, the inhibition in assay [1] amounted to 7.6%; in assay [2], 39%; in assay [5], 80.4%. In addition, the IC50 in assay [3] was 3.41 µM; in assay [4], 3.15 µM; in assay [7], 2.65 µM; in assay [8], 2.61 µM.
For `Oc1cccc(-c2cc(-c3ccncc3)nc(-c3ccc(Cl)cc3)c2)c1`, the inhibition in assay [1] was found to be 8%; in assay [2] it was 12.9%; in assay [5] it was 51.7%. The IC50 in assay [3] stood at 3.33 µM; in assay [4] it was 2.89 µM; in assay [7], 2.51 µM; in assay [8] it was 2.63 µM.
On to `Oc1cccc(-c2cc(-c3ccccc3)nc(-c3ccc(Cl)cc3)c2)c1`, for which the inhibition in assay [1] was 7.1%; in assay [2], 53%; in assay [5], 76.3%. Also, the 50% inhibitory concentration (IC50) in assay [3] is 11.3 µM; in assay [4], 11.6 µM; in assay [7], 11.2 µM; in assay [8], 8.11 µM.
Take `Oc1cccc(-c2cc(-c3ccsc3)nc(-c3cccc(Cl)c3)c2)c1`: the inhibition in assay [1] is 26.2%; in assay [2] it was 15.4%; in assay [5], 80.1%. Also, the IC50 amounted to 3.54 µM in assay [3], 3.18 µM in assay [4], 3.33 µM in assay [7] and 2.51 µM in assay [8].
With `Oc1cccc(-c2cc(-c3ccccc3)nc(-c3ccccc3Cl)c2)c1`, the inhibition in assay [1] stood at 3.2%; in assay [2], 23%; in assay [5] it was 83%. The half-inhibitory concentration (IC50) in assay [3] worked out at 2.92 µM; in assay [4], 1.76 µM; in assay [7] it was 1.48 µM; in assay [8], 2.93 µM.
As for `Oc1cccc(-c2cc(-c3ccc(Cl)cc3)nc(-c3ccco3)c2)c1`, the values for the inhibition in assay [1], in assay [2] and in assay [5] were 27.1%, 16.7% and 63.8%, respectively. For the same molecule, the IC50 amounted to 10.5 µM in assay [3], 8.19 µM in assay [4], 11.4 µM in assay [7] and 10.2 µM in assay [8].
As for `Oc1cccc(-c2cc(-c3cccs3)nc(-c3ccccc3Cl)c2)c1`, the inhibition in assay [1] came out at 2.7%; in assay [2], 10.7%; in assay [5] it was 78.9%. The IC50 in assay [3] was determined as 3.99 µM; in assay [4], 2.6 µM; in assay [7] it was 1.7 µM; in assay [8] it was 2.79 µM.

What is called inhibition is how much of the control response was suppressed. What is called IC50 is the concentration that gives 50% inhibition. Lower therefore signals greater potency in that assay.
